pIC50: −log10 of the molar value. Active and inactive are the calls of the source. No cut-off for these calls is given here.
What follows are compounds tested on SMMC-7721 (assay: Growth inhibition of human SMMC7721 cells after 48 hrs by MTT assay). Conditions: SMMC-7721, 48 h.
Type: functional, cell-based
Outline: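 SMMC7721 human hepatocellular carcinoma cells were kept in DMEM with 10% fetal calf serum at 37 °C and 5% CO2, and passaged twice weekly to stay in log growth. After 24 h at 7500 cells per well, compounds were added at various concentrations for 48 h, in triplicate. Viability was read as MTT formazan dissolved in DMSO, at 570 nm. IC50 determined; 10-hydroxycamptothecin served as positive control.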
For `CC[C@@]1(O)C(=O)OCc2c1cc1n(c2=O)Cc2cc3cc(O)ccc3nc2-1` [HYDROXYCAMPTOTHECIN], the pIC50 was 6.85. `C[C@@H]1CC[C@@]2(OC1)O[C@H]1C[C@H]3[C@@H]4CCC5=C[C@@H](O[C@@H]6O[C@H](CO)[C@@H](O)[C@H](O[C@@H]7O[C@@H](C)[C@H](O)[C@@H](O)[C@H]7O)[C@H]6O[C@@H]6O[C@@H](C)[C@H](O)[C@@H](O)[C@H]6O)CC[C@]5(C)[C@H]4CC[C@]3(C)[C@@]1(O)[C@@H]2C` was tested, and the pIC50 was 5.34.

The compounds below were run on Bel-7402 (assay: Cytotoxicity against human Bel7402 cells at 10 uM after 48 hrs by MTT assay). Conditions: not given.
Type: functional
Outline: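 Bel-7402 human hepatocellular carcinoma cells were grown in DMEM with 10% fetal calf serum at 37 °C under 5% CO2 and subcultured twice weekly. Cells were seeded at 7500 per well and, after 24 h, compound was added at 10 µM. After 48 h exposure in triplicate, MTT was added, formazan was dissolved in DMSO and absorbance was read at 570 nm. The value is % inhibition.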
`C[C@@H]1O[C@@H](O[C@@H]2[C@@H](O)[C@H](O[C@H]3CC[C@@]4(C)C(=CC[C@@H]5[C@@H]4CC[C@@]4(C)[C@H]5C[C@@H]5O[C@]6(CC[C@](C)(O)CO6)[C@@H](C)[C@@]54O)C3)O[C@H](CO)[C@H]2O)[C@H](O)[C@H](O)[C@H]1O` was tested, and the Activity was “inactive”. `C[C@@H]1CC[C@@]2(OC1)O[C@H]1C[C@H]3[C@@H]4CCC5=CC(=O)CC[C@]5(C)[C@H]4CC[C@]3(C)[C@@]1(O)[C@@H]2C` was tested, and the Activity was “inactive”. `C/C(C(=O)CC[C@@H](C)CO)=C1/C(=O)C[C@H]2[C@@H]3CCC4=C[C@@H](O[C@@H]5O[C@H](CO)[C@@H](O)[C@H](O[C@@H]6O[C@@H](C)[C@H](O)[C@@H](O)[C@H]6O)[C@H]5O[C@@H]5O[C@@H](C)[C@H](O)[C@@H](O)[C@H]5O)CC[C@]4(C)[C@H]3CC[C@]12C` was tested, and the Activity was “inactive”. `C[C@@H]1[C@@]2(CC[C@](C)(O)CO2)O[C@H]2C[C@H]3[C@@H]4CCC5=CC(=O)CC[C@]5(C)[C@H]4CC[C@]3(C)[C@]21O` was tested, and the Activity was “inactive”. For `C[C@@H]1[C@@]2(CC[C@@](C)(CO)O2)O[C@H]2C[C@H]3[C@@H]4C=CC5=CC(=O)CC[C@]5(C)[C@H]4CC[C@]3(C)[C@]21O`, the Activity was “inactive”. `C[C@@H]1O[C@@H](O[C@H]2[C@H](O[C@H]3CC[C@@]4(C)C(=CC[C@@H]5[C@@H]4CC[C@@]4(C)[C@H]5C[C@@H]5O[C@]6(CC[C@](C)(O)CO6)[C@@H](C)[C@@]54O)C3)O[C@H](CO)[C@@H](O)[C@@H]2O[C@@H]2O[C@@H](C)[C@H](O)[C@@H](O)[C@H]2O)[C@H](O)[C@H](O)[C@H]1O` was tested, and the Activity was “inactive”. `C[C@@H]1[C@@]2(CC[C@@](C)(CO)O2)O[C@H]2C[C@H]3[C@@H]4CCC5=CC(=O)CC[C@]5(C)[C@H]4CC[C@]3(C)[C@]21O` was tested, and the Activity was “inactive”. Compound `C[C@@H]1CC[C@@]2(OC1)O[C@H]1C[C@H]3[C@@H]4CCC5=C[C@@H](O[C@@H]6O[C@H](CO)[C@@H](O)[C@H](O[C@@H]7O[C@@H](C)[C@H](O)[C@@H](O)[C@H]7O)[C@H]6O[C@@H]6O[C@@H](C)[C@H](O)[C@@H](O)[C@H]6O)CC[C@]5(C)[C@H]4CC[C@]3(C)[C@@]1(O)[C@@H]2C` has an Activity of 99.1%.

— ChEMBL document CHEMBL1154372, “Steroidal sapogenins and glycosides from the rhizomes of Dioscorea bulbifera” (J Nat Prod, 2009)
